How the values were obtained:
[1] = Metabolic stability in human liver microsomes; format: in vitro ADME
Method in brief: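 Test compound (10 μM) preincubated 5 min at 37 °C with HLM (1 mg/mL) in 0.1 M phosphate buffer pH 7.4, then started with 2 mM NADPH under shaking at 37 °C. Samples at 0, 10, 20, 40 and 60 min quenched in cold acetonitrile with labetalol internal standard and centrifuged. Unchanged substrate and metabolites tracked; t1/2 and CLint from kinetic analysis.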

[2] = reference compounds of the solubility assay; cited from earlier work

Row | Structure (SMILES) | intrinsic clearance ([1]; HLM, kinetic analysis in WebMetabase) [μL/min∗ mgprot] | half-life at 10 μM ([1]; human, liver microsomes, pH 7.4) [h] | equilibrium solubility of reference compounds [2] [µM]
1 | Cc1cc(-c2ccccc2)nc2nc(C(=O)Nc3ccccc3C(N)=O)nn12 [Compound 23] | 4.18 | 2.77 | –
2 | C[C@H]1O[C@@H](O[C@H]2[C@@H](O)C[C@H](O[C@H]3[C@@H](O)C[C@H](O[C@H]4CC[C@@]5(C)[C@H](CC[C@@H]6[C@@H]5C[C@@H](O)[C@]5(C)[C@@H](C7=CC(=O)OC7)CC[C@]65O)C4)O[C@@H]3C)O[C@@H]2C)C[C@H](O)[C@@H]1O [Digossin] | – | – | 84.0
